# Screens (PubChem)
# sPLA2-III inh = Blocks human group III sPLA2 activity; Q9NZ20; QFRET BODIPY PC-A2 liposome hydrolysis, fluorescence; inhibition, % at 12.2 µM; hit rate 0.56% among 370,000; AID 743126;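 active = inhibition above mean plus 3 SD of compounds lying within the high and low control bounds, cut at about 19% in these data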;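 note: 0% = median of test compound wells and 100% = no enzyme DMSO wells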
# Tb MetRS inh = Trypanosoma brucei MetRS inhibition; purified T. brucei MetRS, ATP depletion, Kinase-Glo luminescence; inhibition, % at 11.9 µM; hit rate 0.4% among 360,000; AID 624268;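 active = inhibition above a per-plate cutoff of the control wells' mean inhibition plus 3 SD, cut at about 5.5% in these data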;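 note: 0% = DMSO wells median and 100% = median of wells with control inhibitor compound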
#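 Assay system: T. brucei methionyl-tRNA synthetase, purified | Medium: HEPES buffer with MgCl2, KCl, DTT, spermine, BSA, pyrophosphatase | Compound: 11.9 µM single point | Incubation: 15 min enzyme-compound preincubation, 2 h reaction, 10 min detection, 25 °C | Measured by: Kinase-Glo luciferase luminescence reporting remaining unconsumed ATP | Measure: % inhibition normalized to control-well medians | Replication: Singlicate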
# PLCb3 inh = inhibitors of human phospholipase C beta3; AID 720704; inhibition, % at 12.2 µM; hit rate 0.18% among 370,000; Q01970; Purified PLC-beta3, fluorogenic substrate, fluorescence; in the data active = inhibition above about 11%;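 note: 0% = median of compound wells on plate and 100% = full blocker control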
# Target sequence (Q01970 whole entry, looked up): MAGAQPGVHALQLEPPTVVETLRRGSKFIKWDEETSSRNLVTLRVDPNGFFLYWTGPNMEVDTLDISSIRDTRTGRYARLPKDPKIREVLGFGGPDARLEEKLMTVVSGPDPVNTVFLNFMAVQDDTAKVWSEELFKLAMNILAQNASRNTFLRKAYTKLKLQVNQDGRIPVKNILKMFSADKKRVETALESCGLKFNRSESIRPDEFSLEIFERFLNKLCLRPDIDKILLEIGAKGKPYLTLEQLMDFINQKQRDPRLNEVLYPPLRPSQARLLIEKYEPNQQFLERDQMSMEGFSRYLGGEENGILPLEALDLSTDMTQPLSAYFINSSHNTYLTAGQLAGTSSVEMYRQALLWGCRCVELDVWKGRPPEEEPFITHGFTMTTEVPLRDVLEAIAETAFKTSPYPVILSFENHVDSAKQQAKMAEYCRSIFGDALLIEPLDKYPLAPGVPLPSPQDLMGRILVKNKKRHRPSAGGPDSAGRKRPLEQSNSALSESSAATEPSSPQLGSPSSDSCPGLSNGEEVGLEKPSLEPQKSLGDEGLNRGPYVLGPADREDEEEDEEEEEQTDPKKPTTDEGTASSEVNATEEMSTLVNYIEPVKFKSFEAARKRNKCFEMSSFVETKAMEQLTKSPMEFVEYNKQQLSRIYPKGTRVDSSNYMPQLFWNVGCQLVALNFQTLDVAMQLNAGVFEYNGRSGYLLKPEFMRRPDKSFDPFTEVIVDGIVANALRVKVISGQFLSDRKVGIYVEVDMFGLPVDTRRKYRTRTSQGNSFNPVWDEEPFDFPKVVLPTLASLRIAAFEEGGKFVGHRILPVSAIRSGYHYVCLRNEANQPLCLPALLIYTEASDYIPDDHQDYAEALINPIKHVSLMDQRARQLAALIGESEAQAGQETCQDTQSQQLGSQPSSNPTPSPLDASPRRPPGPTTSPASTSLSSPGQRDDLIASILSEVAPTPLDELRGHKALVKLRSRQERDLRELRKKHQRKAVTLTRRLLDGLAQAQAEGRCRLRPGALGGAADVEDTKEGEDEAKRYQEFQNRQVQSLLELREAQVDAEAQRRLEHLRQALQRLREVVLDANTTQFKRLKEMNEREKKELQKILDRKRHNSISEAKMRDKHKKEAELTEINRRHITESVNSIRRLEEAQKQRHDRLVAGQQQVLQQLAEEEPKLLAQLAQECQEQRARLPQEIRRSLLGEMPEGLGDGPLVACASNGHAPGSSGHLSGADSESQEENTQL
# PLCg1 inh = blocks human PLC-gamma1 enzyme activity | purified PLC-gamma1, fluorogenic substrate, fluorescence | hit rate 0.84% among 370,000 | inhibition, % at 12.2 µM | P19174; in the data active = inhibition above about 9.5%
# hGIII sPLA2 conf = human GIII-sPLA2 inhibition, confirmation. recombinant hGIII-sPLA2, BODIPY PC-A2 QFRET fluorescence. inhibition, % at 12.2 µM. shares compounds with sPLA2-III inh. AID 743280. hit rate 34% among 2,000;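 active = mean inhibition across triplicates above the hit cutoff set in the earlier primary screen, cut at about 19% in these data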;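 note: 0% = enzyme with DMSO and 100% = DMSO wells lacking enzyme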
# 535nm interf = 535nm fluorescence interference, HGIII-sPLA2 counter-screen; shares compounds with sPLA2-III inh; AID 743282; hit rate 8.5% among 2,000; BODIPY FL product fluorescence interference, QFRET; inhibition, % at 12.2 µM;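 active = average inhibition above the solvent-only control mean plus 3 SD, cut at about 6% in these data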;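 note: 0% = DMSO with substrate plus product and 100% = DMSO with substrate alone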
# BODIPY interf DR = interferes with 535nm fluorescence in dose response counter-screen | IC50, µM | BODIPY FL product fluorescence interference, cell-free | 240 tested, under 10 active | shares compounds with sPLA2-III inh;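 active = IC50 at or below 10 µM; inactive = IC50 above 10 µM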
# Numbers without * were called inactive; i = inactive; . = not tested or not shown. Shown are actives, neighbours in structure and some others; about 1.9% of the full set was active somewhere.
SMILES,sPLA2-III inh,Tb MetRS inh,PLCb3 inh,PLCg1 inh,hGIII sPLA2 conf,535nm interf,others
CCOCCCNC(=O)C1CCN(C(=O)N(C)C)CC1,20*,-1,-2,4,-1,-5,
COC(=O)[C@]12C[C@H](CC(=O)NCc3cccc(C(F)(F)F)c3)C(=O)N(CCC3=CCCCC3)C1=C[C@H](C1CCCC1)O[C@@H]2C,-19,.,1,0,.,.,
CCCC/C(C)=N/NC(=O)CN(c1ccc(Br)cc1)S(=O)(=O)c1ccccc1,6,-1,-1,-2,.,.,
O=C(N/N=C/c1ccc(Cl)cc1Cl)c1cccc(N2CCCC2=O)c1,5,-1,-8,1,.,.,
COc1ccc(O)c(/C=N/NC(=S)Nc2cccc(S(=O)(=O)N(C)C)c2)c1,24*,0,i,i,11,12*,
CCCCN1CC(=O)N2[C@H](C[C@@]3(n4ccc5ccccc54)c4ccccc4N(S(=O)(=O)c4ccccc4)[C@@H]23)C1=O,-7,.,-3,-2,.,.,
CC(C)C(N)c1csc(Nc2ccc(C(F)(F)F)cn2)n1 (stereo not given),23*,0,-8,-3,12,-10,
Cc1c(NC(=O)C2CCCN(S(=O)(=O)c3ccc(Cl)s3)C2)c(=O)n(-c2ccccc2)n1C (stereo not given),15,.,0,0,.,.,
C(=NOCCc1ccccc1)c1cccnc1,20*,0,-2,-3,-4,-5,
Cc1onc(-c2ccccc2)c1C(=O)NC(=S)NNC(=O)c1ccccc1O,42*,-1,-4,-5,34*,1,BODIPY interf DR=>122
COc1ccc(C(=O)NNC(=S)NC(=O)c2ccc(OC)cc2)cc1,20*,-1,-4,0,26*,-10,
S=c1[nH]nc(COc2ccccc2)n1Cc1ccccc1,27*,1,-4,0,19,5,
CCOC(=O)CC[C@H]1CC[C@]2(CCCN(C(=O)c3ccno3)C2)O1,9,.,-3,-1,.,.,
O=C(Nc1nnc(-c2ccccc2F)s1)C1CCN(S(=O)(=O)c2ccc(Cl)cc2)CC1,23*,-1,-1,0,-7,-8,
Nc1ccc2c(c1)C(=O)c1ccc(N)cc1-2,4,0,-1,4,.,.,
Cc1cccc(C(=O)NNC(=S)NC(=O)c2cccs2)c1,28*,0,-8,3,27*,4,
CCNC(=S)NNC(=O)c1cccc(Br)c1,22*,0,3,7,33*,-4,
CC(=O)OCC(=O)C1CCC2C3CC=C4CC(O)CCC4(C)C3CCC12C (stereo not given),-7,-1,2,0,.,.,
COC(=O)[C@]12C[C@H](CC(=O)NCCCCc3ccccc3)C(=O)N(Cc3ccc(Cl)cc3Cl)C1=C[C@H](C(C)C)O[C@@H]2C1CC1,0,.,1,-2,.,.,
COc1ccc(C[N+]2=C(N)NC3=C(C)Cn4c(=O)n(-c5ccccc5)c(=O)n4C3C2)c(OC)c1 (stereo not given),9,.,0,-2,.,.,
CC(C)(C)N1Cc2nnn(Cc3ccccc3)c2-c2cc(N3CCCC3)ccc2S1(=O)=O,6,.,-49,-41,.,.,
CSC1=N/C(=C/c2cccnc2)C(=O)N1Cc1ccc(Cl)cc1,32*,-1,-21,-3,3,-14,
O=C(COC(=O)/C=C/c1ccc(Cl)cc1)Nc1ccc2c(c1)OCCO2,22*,0,7,7,13,-4,
COc1cccc(/C=C2\CC3(OC(=O)c4ccc(Cl)cc4)CCCN2C3)c1 (stereo not given),-13,.,-3,1,.,.,
O=c1c2ccccc2cnn1Cc1n[nH]c(=S)n1C1CC2CCC1C2 (stereo not given),26*,0,-5,1,21*,0,
SMILES,sPLA2-III inh,Tb MetRS inh,PLCb3 inh,PLCg1 inh,hGIII sPLA2 conf,535nm interf,others
Cc1ccc(Nc2nnc(SCC(=O)Nc3ncc(S(=O)(=O)c4ccc([N+](=O)[O-])cc4)s3)s2)cc1,20*,-1,-7,7,-30,4,
O=S1(=O)c2ccc(Br)cc2OC[C@@H](c2ccccc2)N1Cc1cn(Cc2ccccc2)nn1,-1,.,5,0,.,.,
COc1ccc2c(c1)cc(C(=O)N/N=C/c1c(O)c(C(=O)O)cc3ccccc13)n2C,19*,0,i,i,17,2,
CCOCCCn1c(SC(C(=O)Nc2cc(C)ccc2C)c2ccccc2)nnc1-c1ccc(Cl)cc1 (stereo not given),20*,0,-3,1,-8,-5,
CCCC[C@@H](CNC)NC[C@H](NCCCCC1CCCCC1)C(C)C,29*,0,1,6,-5,-28,
Cc1cccc(NNC(=S)Nc2c(C)cccc2C)c1,19*,0,-8,-1,29*,-4,BODIPY interf DR=>122
C#CC[N+](C)(C)CCCCCCCCCC,19*,0,2,6,1,-15,
CCCOc1ccc(C(=O)NC(=S)Nc2nc3ccccc3s2)cc1,26*,0,2,6,2,-2,
COc1ccc2c(c1)C(=O)C(=O)N2CC1COc2ccccc2O1 (stereo not given),20*,0,1,-2,25*,0,
CN(C)c1ccc(C(c2ccc(N(C)C)cc2)c2ccc([N+](=O)[O-])cc2)cc1,20*,0,-3,-3,19,9.2*,
CNC(=S)NNC(=O)c1oc2nc(-c3ccccc3)cc(C)c2c1N,25*,0,i,-430,18,-2,
C1=CC2CC1CC2CN1CCN(Cc2ccccc2)CC1 (stereo not given),6,-1,1,1,.,.,
CCc1ccccc1-c1cc(C(C)=O)c2n(c1=O)CCC2,8,.,0,1,.,.,
CCC[C@H]1[C@@H](NC(=S)Nc2ccccc2Cl)CC[C@@]23CCCN2C(=O)CCC[C@@H]13,0,.,1,-2,.,.,
CCc1n[nH]c(=S)n1/N=C/c1cc(Br)c(OC)cc1OC,22*,-1,-3,-6,19*,5,
CC(=O)c1cc(-c2ccc3c(c2)OCO3)c(=O)n2c1CCC2,-1,.,-4,-1,.,.,
COC(=O)C[C@H]1CC[C@@H]2[C@H](COc3ccc(NC(=O)c4cnccn4)cc3C(=O)N2C)O1,6,.,1,1,.,.,
Cc1cccc(NC(=O)Nc2nc3ncccn3c2-c2ccc(F)cc2)c1,-2,.,-368,-309,.,.,
C#CC[N+](C)(C)CCCCCCCC,7,0,1,-3,.,.,
COCCN=C1S/C(=C\c2cc(C)n(-c3ccc(F)cc3F)c2C)C(=O)N1C,19,.,-18,-6,.,.,
COc1cccc(N2CCN(CC(=O)NCc3cccc(OC)c3OC)CC2)c1,12,.,-6,3,.,.,
COc1ccccc1NC(=O)NNC(=O)c1cc2ccccc2cc1O,27*,0,-150,-92,20*,6,
N/C(=N\OC(=O)CCC1CCCC1)c1cccc([N+](=O)[O-])c1,21*,0,-2,-2,6,-8,
COc1ccc(NC(=S)N(Cc2ccc(N(C)C)cc2)Cc2ccco2)cc1,22*,-1,-5,0,10,-7,
